# Test: Toxicity liver stage against HepG2, at 10uM
# Type: cell-based
# Parameters: test concentration 10 uM, cell line HepG2-A16-CD81EGFP
# Conditions: human, HepG2-A16-CD81EGFP cells; read-out: INHIBITION
# Summary of the method: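 Uninfected HepG2-A16-CD81EGFP cells, 3 × 10^3 per well, 1536-well, plated on prespotted compound at 10 μM final, parasite-free screening media added to match infected plates; puromycin 10 μM positive, DMSO 0.5% negative; run in parallel with 48 h PbLuc assay at 37 °C, 5% CO2; viability by CellTiter-Glo luminescence, normalized to controls.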
row,Structure (SMILES),cytotoxicity at 10 µM
1,CC(C)c1nc(CSc2nnc(C3CC3)n2CC(N)=O)no1,-147%
2,Cc1ccc(NC(=O)CC2NC(N3CCc4ccccc43)=NC2=O)cc1 (stereo not drawn),0.417%
3,O=C(Cn1cccn1)N1CCC(c2nnc(C(F)(F)F)o2)CC1,-10.8%
4,O=C(c1cscn1)N1CCC2(CC1)CCN(S(=O)(=O)c1ccccc1)C2,10.5%
5,Cc1nc(NC(C)C)nc2c1CN(Cc1nccn1C)CC2,8.13%
6,CO[C@@H]1CC[C@H]2[C@H]1OCCN2S(=O)(=O)c1cn(C)cn1,5.32%
7,COCC1CC2(CCN(C(=O)c3oc4ccccc4c3C)CC2)CO1 (stereo not drawn),-141%
8,CCOc1cc(=O)n2c(c1C(=O)OCc1ccc(F)cc1)CCCC2,3.51%
9,c1cncc(OCc2noc3c2CN(Cc2ccoc2)CC3)c1,-8.33%
10,CCN(CC)C(=O)c1ccn(COc2ccc(F)cc2F)n1,7.61%
11,COc1cccc(CNC(=O)c2cc(C)nc(N3CCCC3)n2)c1,23.1%
12,CCn1ccc(NS(=O)(=O)c2cccc(CSC)c2)n1,10.4%
13,Cc1cc(C(F)(F)F)nn1C(C)C(=O)NN1CCOCC1 (stereo not drawn),-1.67%
14,Cc1ccc(CNc2cc(C(=O)N3CCOCC3)nc(C)n2)cc1,-1.61%
15,CC1CCN(C(=O)C2CC(=O)N(c3cnn(C(C)C)c3)C2)CC1 (stereo not drawn),-0.343%
16,Cn1ccc(C(=O)N2CCC(c3cc(CCO)n(C)n3)C2)n1 (stereo not drawn),-3.69%
17,Cc1ncsc1C(=O)N1CCC(c2ccc3c(NC(C)C)n[nH]c3n2)C1 (stereo not drawn),4.42%
18,CC(=O)N1CC(C(=O)N2CCCC(Cn3ccnc3C)C2)C1 (stereo not drawn),1.27%
19,Cc1ncsc1CN1CCOC(C)(C(=O)N2CCOCC2)C1 (stereo not drawn),-1.95%
20,CNC(=O)C1(C)CN(c2nc(C)cc(C)n2)CCO1 (stereo not drawn),7.92%
21,Cc1cc(Nc2ncccn2)nc(C2CCCN(CCO)C2)n1 (stereo not drawn),1.09%

row,Structure (SMILES),cytotoxicity at 10 µM
1,COc1cc2cc3c(nc2cc1OC)OCCN(Cc1cccs1)C3,11.4%
2,Cc1cnn(CC2CCN(CC(O)c3ccc(F)cc3)CC2)c1 (stereo not drawn),-0.237%
3,CCC(c1ccncc1)N(C)S(C)(=O)=O (stereo not drawn),-5.98%
4,CCCn1c(NC(=O)CNC(=O)OCC)nc2ccccc21,-4.41%
5,CC(=O)N1CCN(c2ccccc2CNc2cncc(C)c2)CC1,2.22%
6,OC1CCN(c2nc(-c3ccccc3)no2)CC1,-9.57%
7,Cn1cc(CNC2CCCOc3c(Cl)cccc32)cn1 (stereo not drawn),10.7%
8,CCC1(CC)CC(=O)N(CC(O)c2cc(F)ccc2F)C1=O (stereo not drawn),-4.42%
9,COc1ccc(Cl)cc1CS(=O)(=O)Cc1nc(C2CC2)no1,3.43%
10,Cc1noc(C(C)Nc2ccc3oc(=O)[nH]c3c2)n1 (stereo not drawn),-2.27%
11,CC(C)S(=O)(=O)C(C)C(=O)NCc1ccccc1COc1ccccc1 (stereo not drawn),12.1%
12,NC(=O)C1CCN(c2ncccc2C(=O)N2CCc3ccccc32)C1 (stereo not drawn),-5.78%
13,Cc1cc(F)ccc1S(=O)(=O)N(C)CC(N)=O,1.38%
14,CCS(=O)(=O)CC(=O)NC(c1ccccc1)C1CCCC1 (stereo not drawn),-137%
15,N#Cc1ncn(CCC(=O)Nc2ccccc2F)n1,-150%
16,O=C(NCc1ccncc1)c1ccc(Cl)cc1F,0.55%
17,O=C(Nc1cccc(CN2CCOC2=O)c1)N1CCCCCC1,18.6%
18,CC(OCC(F)(F)F)C(=O)NCCN(C)C (stereo not drawn),-3.17%
19,CN(CC(=O)NC(C)(C)C)Cc1nc(-c2ccccc2)c[nH]1,-2.23%
20,O=C(C[S+]([O-])Cc1ccc(F)cc1Cl)N1CCc2sccc2C1 (stereo not drawn),-2.22%
21,Cc1nccc(CNC(=O)N2CCN(Cc3ccccc3)C[C@H]2C)n1,-128%

row,Structure (SMILES),cytotoxicity at 10 µM
1,Cc1cnn(C2CN(Cc3nnc(C4CC4)o3)C2)c1,-6.49%
2,CC(Nc1ccc(CCN2CCCCC2)cc1)C(=O)N(C)CCC#N (stereo not drawn),7.61%
3,CCCN1CCCN(C(=O)C(CC)N2CCCC2=O)CC1 (stereo not drawn),-6.17%
4,C[S+]([O-])c1nncn1CC(=O)c1cccc(Cl)c1 (stereo not drawn),-1.02%
5,Cc1cccc(NC(=O)[C@@H]2CCCN2CC(=O)N2CCCCCC2)n1,20.3%
6,CC(C)c1nc(CN(C)CC2CCN(CCO)CC2)no1,-4.32%
7,CC(=O)N1CCN(CCNS(=O)(=O)c2ccc(C)c(F)c2)CC1,-1.84%
8,COc1nccc(N2CC[C@@H](N3CCN(C)CC3)[C@H](O)C2)c1C#N,-147%
9,CC1(c2ccccc2)CCCN(C(=O)c2ccn3nnnc3c2)C1 (stereo not drawn),22.6%
10,COc1cccc([C@@H]2CCN(Cc3cccc(C)n3)C[C@H]2O)c1,2.22%
11,Cc1nc(C2CCNCC2)cc(N(C)CCc2cn[nH]c2)n1,-1.54%
12,CC(NC1CCSCC1)c1ccccc1-n1cccn1 (stereo not drawn),-2.24%
13,COCCn1cncc1Cn1cccc(C(F)(F)F)c1=O,-19.2%
14,CCN(C)S(=O)(=O)N1CCCC(CO)(CC=C(C)C)C1 (stereo not drawn),-3.41%
15,COc1c(C)cnc(CN(C)C(=O)c2ccc(C3CCCO3)s2)c1C (stereo not drawn),9.5%
16,CCCn1c(C)c(CC(=O)NCCOC)c2c1CC(C)(C)CC2=O,-1.01%
17,CC1(C)OC(=O)N(CCCC(=O)c2ccc(F)cc2)C1=O,-4.87%
18,Cn1ccc2c(-c3cc(N4CCOCC4)ncn3)ccnc21,2.64%
19,CN(CCc1ncnn1C1Cc2ccccc2C1)C1CCS(=O)(=O)C1 (stereo not drawn),-3.54%
20,Nc1ccc(C(=O)N2CCCC(C(=O)CCc3ccccc3)C2)cn1 (stereo not drawn),-7.98%
21,CN(C)S(=O)(=O)N1CC[C@]2(O)CCN(Cc3cccc(C#N)c3)C[C@@H]2C1,-4.63%

row,Structure (SMILES),cytotoxicity at 10 µM
1,CN(CC(=O)N1CC(C)(C)[C@](O)(C2CC2)C1)Cc1cccnc1,-52%
2,COc1ccc(Oc2cncc(C3CCCN3C(C)=O)n2)cc1 (stereo not drawn),2.86%
3,Cc1cc(C)n(CC2CN(CC(=O)N3CCNC3=O)CCO2)n1 (stereo not drawn),-2.38%
4,Cn1cnc2c1CCN(Cc1csc(Cc3ccccc3)n1)C2,-5.4%
5,Cc1ncncc1C(=O)N1CCOC(c2nc(C(C)C)n[nH]2)C1 (stereo not drawn),-4.98%
6,Cc1ccc(NC2CCN(C(=O)CCCc3cccs3)CC2)nn1,-8.49%
7,Cc1ccccc1OCC(=O)N1CCCC(CNS(C)(=O)=O)C1 (stereo not drawn),2.07%
8,Cc1cc(C)n(CC2CCCN2C(=O)c2cnccn2)n1 (stereo not drawn),6.41%
9,CCn1cnnc1CNC(=O)N1CCOCC1,3.66%
10,Cc1nc(C2CCCN(C(=O)c3cccc4c3OCO4)C2)no1 (stereo not drawn),3.39%
11,CCCc1ncc(C(=O)N2CCOC(c3nc(C)n[nH]3)C2)s1 (stereo not drawn),-0.12%
12,Cc1ccccc1CN1CCN(CC(=O)Nc2cccnc2)CC1,-2.82%
13,CN(C)Cc1nn(C)c2c1CN(C(=O)c1ccc[nH]1)C2,9.22%
14,O=S(=O)(C1CC1)N1CC[C@H](OCC2CC2)[C@@H]1Cc1cccnc1,8.13%
15,O=C1NCC[C@]12CN(Cc1cccnc1)C[C@H]2c1ccccc1,-137%
16,O=C(Nc1ccc(F)cc1)C(c1ccccc1)N1CCOCC1 (stereo not drawn),-3.84%
17,CC(C)Nc1nc2c(cc1C(=O)N(C)C)CCNCC2,-4.99%
18,COc1cc(N2CCC3(CCN(C(=O)c4cccnc4)CC3)C2)ncn1,-130%
19,Cn1nc(Cn2cccn2)c2c1CN(C1CCOC1)C2 (stereo not drawn),6.92%
20,CN(C)C(=O)N1C[C@H]2CC[C@@H](C1)N(Cc1nnc(-c3ccccc3)o1)C2,4.6%

# Reference: ChEMBL document CHEMBL4513216, “Probing the Open Global Health Chemical Diversity Library for Multistage-Active Starting Points for Next-Generation Antimalarials” (ACS Infect Dis, 2020)
